From ChEMBL document CHEMBL1154522, “Aryl sulfamates are broad spectrum inactivators of sulfatases: effects on sulfatases from various sources” (Bioorg Med Chem Lett, 2009) come the findings set out here.

The subject of test [1] is Haliotis corrugata. Kind of test: Inhibition of abalone entrails type 8 recombinant sulfatase expressed in Escherichia coli by fast phase inactivation.
The subject of test [2] is Haliotis corrugata. Kind of test: Ratio of Kinact to Ki for abalone entrails type 8 recombinant sulfatase expressed in Escherichia coli by slow phase inactivation.
Test [3] relates to Patella vulgata. The test is described as follows: Ratio of Kinact to Ki for Patella vulgata type 5 recombinant sulfatase expressed in Escherichia coli. An outline of the steps: (§1)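 Limpet sulfatase at pH 7 with 0–12.5 mM sulfamate; semi-logarithmic plots of residual activity over time, inactivation rates replotted against concentration to give Ki and kinact.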
Test [4] relates to Haliotis corrugata. The test is described as follows: Inhibition of abalone entrails type 8 recombinant sulfatase expressed in Escherichia coli by slow phase inactivation.
Test [5] has as its target Arylsulfatase (Pseudomonas aeruginosa (strain ATCC 15692 / PAO1 / 1C / PRS 101 / LMG12228)) (UniProt P51691). Kind of test: Inhibition of Pseudomonas aeruginosa recombinant arylsulfatase A expressed in Escherichia coli.
For test [6], the system named is Helix pomatia. The test is described as follows: Inhibition of Helix pomatia type H1 recombinant sulfatase expressed in Escherichia coli. An outline of the steps: (§2)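 Snail sulfatase incubated at pH 7 with 0–500 µM 3-nitrophenyl sulfamate; residual activity plotted semi-logarithmically against time, and pseudo-first-order rates replotted against inactivator concentration to fit Ki and kinact (E + I ⇌ E·I → E–P).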

The test system of test [7] is Haliotis corrugata. The test is described as follows: Ratio of Kinact to Ki for abalone entrails type 8 recombinant sulfatase expressed in Escherichia coli by fast phase inactivation.
In test [8] the test system is Patella vulgata. Kind of test: Inhibition of Patella vulgata type 5 recombinant sulfatase expressed in Escherichia coli. In a few lines:
as §1

Test [9] addresses Arylsulfatase (Pseudomonas aeruginosa (strain ATCC 15692 / PAO1 / 1C / PRS 101 / LMG12228)) (UniProt P51691). Kind of test: Ratio of Kinact to Ki for Pseudomonas aeruginosa recombinant arylsulfatase A expressed in Escherichia coli.
Test [10] has as its system Helix pomatia. Kind of test: Ratio of Kinact to Ki for Helix pomatia type H1 recombinant sulfatase expressed in Escherichia coli. An outline of the steps:
as §2

Test [11] deals with Haliotis corrugata. The test is described as follows: Protection against inactivation in abalone entrails type 8 recombinant sulfatase expressed in Escherichia coli assessed as ratio of residual enzyme activity to initial activity at 0.5 mM after 25 seconds using 4-nitrophenyl sulfate as substrate. An outline of the steps:
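Abalone sulfatase given 0.5 mM sulfamate at pH 7 with or without 30 mM 4-nitrophenyl sulfate; residual activity assayed 25 s after inactivator addition, expressed as vres/v0 against an untreated control.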

Test [12] relates to Patella vulgata. The test is described as follows: Protection against inactivation in Patella vulgata type 5 recombinant sulfatase expressed in Escherichia coli assessed as ratio of residual enzyme activity to initial activity at 1 mM after 20 seconds using 4-nitrophenyl sulfate as substrate. In a few lines: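 Limpet sulfatase given 1 mM sulfamate at pH 7 with or without 79 mM 4-nitrophenyl sulfate; residual activity assayed 20 s after inactivator addition, expressed as vres/v0 against an untreated control.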

Test [13] deals with Haliotis corrugata. Kind of test: Activity at abalone entrails type 8 recombinant sulfatase expressed in Escherichia coli.
Test [14] deals with Haliotis corrugata. Kind of test: Activity at abalone entrails type 8 recombinant sulfatase expressed in Escherichia coli assessed per mg of protein. An outline of the steps:
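Crude limpet or abalone enzyme hydrolysing potassium 4-nitrophenyl sulfate; 4-nitrophenol release read at 410 nm; 10 mM α-cyclodextrin added to raise sensitivity (Δε410 14400 M−1 cm−1 at pH 7); Vmax per mg protein, Km in mM.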

In test [15] the test system is Helix pomatia. Kind of test: Activity at Helix pomatia type H1 recombinant sulfatase expressed in Escherichia coli. An outline of the steps: (§3)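 Hydrolysis of potassium 4-nitrophenyl sulfate followed by release of 4-nitrophenol; Vmax is expressed per mg protein and Km in mM; Vmax/Km is derived from these.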
For test [16], the system named is Patella vulgata. Kind of test: Activity at Patella vulgata type 5 recombinant sulfatase expressed in Escherichia coli.
For test [17], the target named is Arylsulfatase (Pseudomonas aeruginosa (strain ATCC 15692 / PAO1 / 1C / PRS 101 / LMG12228)) (UniProt P51691). The test is described as follows: Ratio of Vmax/Km for Pseudomonas aeruginosa recombinant arylsulfatase A expressed in Escherichia coli. In a few lines: as §3
The test system of test [18] is Helix pomatia. The test is described as follows: Activity at Helix pomatia type H1 recombinant sulfatase expressed in Escherichia coli assessed per mg of protein. In a few lines: as §3
Test [19] has as its system Haliotis corrugata. The test is described as follows: Ratio of Vmax/Km for abalone entrails type 8 recombinant sulfatase expressed in Escherichia coli.
The test system of test [20] is Helix pomatia. Kind of test: Ratio of Vmax/Km for Helix pomatia type H1 recombinant sulfatase expressed in Escherichia coli. In a few lines:
as §3

Arylsulfatase (Pseudomonas aeruginosa (strain ATCC 15692 / PAO1 / 1C / PRS 101 / LMG12228)), sequence (P51691 whole entry): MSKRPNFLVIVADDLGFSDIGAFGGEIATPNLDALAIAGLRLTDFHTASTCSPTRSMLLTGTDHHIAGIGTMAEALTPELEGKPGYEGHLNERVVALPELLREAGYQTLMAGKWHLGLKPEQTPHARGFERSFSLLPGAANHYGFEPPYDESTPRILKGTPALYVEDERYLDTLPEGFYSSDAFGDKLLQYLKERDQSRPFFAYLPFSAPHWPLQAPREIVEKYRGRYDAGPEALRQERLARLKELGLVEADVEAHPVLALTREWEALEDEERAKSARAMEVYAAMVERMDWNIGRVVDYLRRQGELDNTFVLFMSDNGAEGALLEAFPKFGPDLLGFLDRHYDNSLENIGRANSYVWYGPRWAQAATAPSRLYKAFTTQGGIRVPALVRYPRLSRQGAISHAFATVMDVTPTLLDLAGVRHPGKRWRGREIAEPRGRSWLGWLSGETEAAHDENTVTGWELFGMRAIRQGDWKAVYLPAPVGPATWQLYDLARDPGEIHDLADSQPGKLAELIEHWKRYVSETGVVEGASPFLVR

Consider `NS(=O)(=O)Oc1cccc([N+](=O)[O-])c1`, for which the T1/2 with Haliotis corrugata [1] is 10 s; in the test with Haliotis corrugata [4], 4.28 min; in test [5] it was 11 s; in the test with Helix pomatia [6] it was 17 s; with Patella vulgata [8] it was 18 s. For the same compound, the Ratio with Haliotis corrugata [2] came to 0.0005 s⁻¹ mM⁻¹; in the test on Patella vulgata [3] it was 0.038 s⁻¹ mM⁻¹; in the test with Haliotis corrugata [7] it was 0.043 s⁻¹ mM⁻¹; in test [9], 480 s⁻¹ mM⁻¹; in the test on Helix pomatia [10] it was 1.19 s⁻¹ mM⁻¹; in the test with Haliotis corrugata [11], 1.01. Further, the Ratio in the test with Patella vulgata [12] was 0.91.

For orientation: Km means the substrate concentration at which the rate is half of its maximum. A word on the Vmax: it is the rate approached at saturating substrate. As to `O=[N+]([O-])c1ccc(OS(=O)(=O)O)cc1`, the Km in the test with Haliotis corrugata [13] amounted to 10.2 mM; in the test with Helix pomatia [15] it was 2030 µM; in the test on Patella vulgata [16], 10 mM. The Vmax came to 0.68 mmol/min/mg in the test with Haliotis corrugata [14] and 0.319 mmol/min/mg in the test on Helix pomatia [18]. For the same compound, the Vmax/Km in test [17] was found to be 7900; in the test with Haliotis corrugata [19], 0.066; with Helix pomatia [20], 0.157.
